In ChEMBL document CHEMBL4184148 (Bioorg Med Chem Lett, 2017):

Legend:
[1] = biological target: T1, Aurora kinase C (Homo sapiens, UniProt Q9UQB9); assay: Inhibition of recombinant full length GST-tagged human Aurora C expressed in baculovirus expression system by Z'LYTE assay
T1 sequence (Q9UQB9 whole entry): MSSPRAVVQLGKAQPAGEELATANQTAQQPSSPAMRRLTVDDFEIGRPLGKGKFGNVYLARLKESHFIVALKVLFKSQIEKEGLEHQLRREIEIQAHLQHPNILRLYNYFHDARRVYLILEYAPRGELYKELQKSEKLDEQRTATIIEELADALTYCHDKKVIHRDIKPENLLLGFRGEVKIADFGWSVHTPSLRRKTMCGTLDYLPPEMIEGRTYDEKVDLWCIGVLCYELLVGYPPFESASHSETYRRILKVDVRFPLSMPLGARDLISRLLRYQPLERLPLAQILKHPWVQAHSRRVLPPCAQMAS
Outline: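 Biochemical IC50 from a Z'LYTE kinase assay, with ATP at the Km for each kinase. Values are reported with standard error.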

[2] = system: Tyrosine-protein kinase ABL1 (Homo sapiens), P00519 [Q252H]; assay: Binding affinity to human non-phosphorylated ABL1 Q252H mutant (S229 to K512 residues) expressed in HEK293 cells at 1 uM by Kinomescan method relative to control; type: cell-based
[3] = biological target: Mitogen-activated protein kinase kinase kinase 6 (Homo sapiens) (UniProt O95382); assay: Binding affinity to wild-type human partial length ASK2 (M278 to R972 residues) expressed in HEK293 cells at 1 uM by Kinomescan method relative to control; type: cell-based
Outline: (§1)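 Kinome-wide competition binding panel run by an outside provider, with each compound tested at a single concentration. Activity is read against the kinase panel.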

[4] = biological target: Calcium/calmodulin-dependent protein kinase kinase 2 (Homo sapiens) (UniProt Q96RR4); assay: Binding affinity to wild-type human partial length CAMKK2 (D65 to V471 residues) expressed in Escherichia coli BL21 at 1 uM by Kinomescan method relative to control
[5] = biological target: Cyclin-dependent kinase 13 (Homo sapiens) (UniProt Q14004); assay: Binding affinity to wild-type human partial length CDC2L5 (H675 to S1054 residues) expressed in HEK293 cells at 1 uM by Kinomescan method relative to control; type: cell-based
[6] = biological target: Casein kinase I isoform gamma-3 (Homo sapiens) (UniProt Q9Y6M4); assay: Binding affinity to wild-type human full length CSNK1G3 (M1 to K447 residues) expressed in Escherichia coli BL21 at 1 uM by Kinomescan method relative to control
Outline: (§2)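 Run as one kinome-wide competition binding panel with each compound at a single fixed concentration. Results were plotted as a kinome-wide selectivity map.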

[7] = biological target: Serine/threonine-protein kinase DCLK3 (Homo sapiens) (UniProt Q9C098); assay: Binding affinity to wild-type human partial length DCAMKL3 (E140 to V628 residues) expressed in Escherichia coli BL21 at 1 uM by Kinomescan method relative to control
[8] = biological target: Dual specificity tyrosine-phosphorylation-regulated kinase 2 (Homo sapiens) (UniProt Q92630); assay: Binding affinity to wild-type human full length DYRK2 (M1 to S528 residues) expressed in HEK293 cells at 1 uM by Kinomescan method relative to control; type: cell-based; outline: as §2
[9] = biological target: Mitogen-activated protein kinase 3 (Homo sapiens) (UniProt P27361); assay: Binding affinity to wild-type human full length ERK1 (M1 to P379 residues) expressed in Escherichia coli BL21 at 1 uM by Kinomescan method relative to control; outline: as §2
[10] = biological target: Serine/threonine-protein kinase/endoribonuclease IRE1 (Homo sapiens) (UniProt O75460); assay: Binding affinity to wild-type human partial length ERN1 (S551 to E852 residues) expressed in HEK293 cells at 1 uM by Kinomescan method relative to control; type: cell-based
[11] = system: Receptor-type tyrosine-protein kinase FLT3 (Homo sapiens), P36888 [D835V]; assay: Binding affinity to human partial length FLT3 D835V mutant (V592 to Y969 residues) expressed in Escherichia coli BL21 at 1 uM by Kinomescan method relative to control
[12] = biological target: Interleukin-1 receptor-associated kinase 4 (Homo sapiens) (UniProt Q9NWZ3); assay: Binding affinity to wild-type human partial length IRAK4 (M1 to S460 residues) expressed in HEK293 cells at 1 uM by Kinomescan method relative to control; type: cell-based
[13] = biological target: Tyrosine-protein kinase JAK2 (Homo sapiens) (UniProt O60674); assay: Binding affinity to wild-type human partial length JAK2 JH1 catalytic domain (A829 to G1132 residues) expressed in HEK293 cells at 1 uM by Kinomescan method relative to control; type: cell-based
[14] = biological target: Serine/threonine-protein kinase MAK (Homo sapiens) (UniProt P20794); assay: Binding affinity to wild-type human partial length MAK (M1 to P314 residues) expressed in Escherichia coli BL21 at 1 uM by Kinomescan method relative to control
[15] = biological target: Misshapen-like kinase 1 (Homo sapiens) (UniProt Q8N4C8); assay: Binding affinity to wild-type human partial length MINK (M1 to K312 residues) expressed in HEK293 cells at 1 uM by Kinomescan method relative to control; type: cell-based
[16] = biological target: Serine/threonine-protein kinase Nek4 (Homo sapiens) (UniProt P51957); assay: Binding affinity to wild-type human full length NEK4 (M1 to F841 residues) expressed in HEK293 cells at 1 uM by Kinomescan method relative to control; type: cell-based; outline: as §1
[17] = biological target: 1-phosphatidylinositol 3-phosphate 5-kinase (Homo sapiens) (UniProt Q9Y2I7); assay: Binding affinity to wild-type human partial length PIKFYVE (F1512 to C2098 residues) expressed in HEK293 cells at 1 uM by Kinomescan method relative to control; type: cell-based
[18] = biological target: Serine/threonine-protein kinase SIK3 (Homo sapiens) (UniProt Q9Y2K2); assay: Binding affinity to wild-type human partial length QSK (A90 to L395 residues) expressed in HEK293 cells at 1 uM by Kinomescan method relative to control; type: cell-based
[19] = biological target: Proto-oncogene tyrosine-protein kinase receptor Ret (Homo sapiens) (UniProt P07949); assay: Binding affinity to wild-type human partial length RET (E713 to D1014 residues) expressed in Escherichia coli BL21 at 1 uM by Kinomescan method relative to control
[20] = biological target: Ribosomal protein S6 kinase alpha-1 (Homo sapiens) (UniProt Q15418); assay: Binding affinity to wild-type human partial length N-terminal RSK1 Kinase domain 1 (M1 to E388 residues) expressed in Escherichia coli BL21 at 1 uM by Kinomescan method relative to control
[21] = biological target: Serine/threonine-protein kinase 35 (Homo sapiens) (UniProt Q8TDR2); assay: Binding affinity to wild-type human partial length STK35 (G182 to A534 residues) expressed in Escherichia coli BL21 at 1 uM by Kinomescan method relative to control
[22] = biological target: Wee1-like protein kinase 2 (Homo sapiens) (UniProt P0C1S8); assay: Binding affinity to wild-type human partial length WEE2 (M204 to K492 residues) expressed in Escherichia coli BL21 at 1 uM by Kinomescan method relative to control

Sequence of Mitogen-activated protein kinase 3 (Homo sapiens) (P27361 whole entry, the tested form may be a part): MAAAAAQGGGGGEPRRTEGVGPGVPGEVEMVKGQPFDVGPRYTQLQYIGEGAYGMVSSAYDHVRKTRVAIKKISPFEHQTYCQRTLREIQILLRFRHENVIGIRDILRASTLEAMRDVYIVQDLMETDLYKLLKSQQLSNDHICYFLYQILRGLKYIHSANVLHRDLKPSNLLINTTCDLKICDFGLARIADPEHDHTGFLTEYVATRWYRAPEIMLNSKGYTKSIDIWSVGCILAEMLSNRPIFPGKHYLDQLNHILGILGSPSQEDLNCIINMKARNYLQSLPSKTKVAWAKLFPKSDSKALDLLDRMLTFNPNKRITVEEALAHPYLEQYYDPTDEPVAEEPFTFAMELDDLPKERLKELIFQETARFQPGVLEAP
Sequence of Serine/threonine-protein kinase MAK (Homo sapiens) (P20794 whole entry, the tested form may be a part): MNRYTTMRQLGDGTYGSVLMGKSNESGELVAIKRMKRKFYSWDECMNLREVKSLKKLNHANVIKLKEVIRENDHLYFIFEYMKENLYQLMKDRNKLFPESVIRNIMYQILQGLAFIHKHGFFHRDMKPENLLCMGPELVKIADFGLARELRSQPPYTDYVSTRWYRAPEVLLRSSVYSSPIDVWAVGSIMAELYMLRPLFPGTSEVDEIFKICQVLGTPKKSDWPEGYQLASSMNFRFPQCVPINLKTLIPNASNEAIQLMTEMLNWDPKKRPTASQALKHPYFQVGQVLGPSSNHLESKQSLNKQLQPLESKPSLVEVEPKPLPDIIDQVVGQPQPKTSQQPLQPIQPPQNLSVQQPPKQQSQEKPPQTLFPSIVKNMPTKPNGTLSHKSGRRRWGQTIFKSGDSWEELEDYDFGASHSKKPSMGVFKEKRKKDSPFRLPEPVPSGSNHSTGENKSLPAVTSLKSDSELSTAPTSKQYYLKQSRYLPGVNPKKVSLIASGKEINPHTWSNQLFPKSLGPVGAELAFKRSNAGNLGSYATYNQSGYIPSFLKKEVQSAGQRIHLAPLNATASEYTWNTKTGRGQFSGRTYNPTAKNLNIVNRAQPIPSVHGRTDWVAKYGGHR
Sequence of Misshapen-like kinase 1 (Homo sapiens) (Q8N4C8 whole entry, looked up, the tested form may be a part): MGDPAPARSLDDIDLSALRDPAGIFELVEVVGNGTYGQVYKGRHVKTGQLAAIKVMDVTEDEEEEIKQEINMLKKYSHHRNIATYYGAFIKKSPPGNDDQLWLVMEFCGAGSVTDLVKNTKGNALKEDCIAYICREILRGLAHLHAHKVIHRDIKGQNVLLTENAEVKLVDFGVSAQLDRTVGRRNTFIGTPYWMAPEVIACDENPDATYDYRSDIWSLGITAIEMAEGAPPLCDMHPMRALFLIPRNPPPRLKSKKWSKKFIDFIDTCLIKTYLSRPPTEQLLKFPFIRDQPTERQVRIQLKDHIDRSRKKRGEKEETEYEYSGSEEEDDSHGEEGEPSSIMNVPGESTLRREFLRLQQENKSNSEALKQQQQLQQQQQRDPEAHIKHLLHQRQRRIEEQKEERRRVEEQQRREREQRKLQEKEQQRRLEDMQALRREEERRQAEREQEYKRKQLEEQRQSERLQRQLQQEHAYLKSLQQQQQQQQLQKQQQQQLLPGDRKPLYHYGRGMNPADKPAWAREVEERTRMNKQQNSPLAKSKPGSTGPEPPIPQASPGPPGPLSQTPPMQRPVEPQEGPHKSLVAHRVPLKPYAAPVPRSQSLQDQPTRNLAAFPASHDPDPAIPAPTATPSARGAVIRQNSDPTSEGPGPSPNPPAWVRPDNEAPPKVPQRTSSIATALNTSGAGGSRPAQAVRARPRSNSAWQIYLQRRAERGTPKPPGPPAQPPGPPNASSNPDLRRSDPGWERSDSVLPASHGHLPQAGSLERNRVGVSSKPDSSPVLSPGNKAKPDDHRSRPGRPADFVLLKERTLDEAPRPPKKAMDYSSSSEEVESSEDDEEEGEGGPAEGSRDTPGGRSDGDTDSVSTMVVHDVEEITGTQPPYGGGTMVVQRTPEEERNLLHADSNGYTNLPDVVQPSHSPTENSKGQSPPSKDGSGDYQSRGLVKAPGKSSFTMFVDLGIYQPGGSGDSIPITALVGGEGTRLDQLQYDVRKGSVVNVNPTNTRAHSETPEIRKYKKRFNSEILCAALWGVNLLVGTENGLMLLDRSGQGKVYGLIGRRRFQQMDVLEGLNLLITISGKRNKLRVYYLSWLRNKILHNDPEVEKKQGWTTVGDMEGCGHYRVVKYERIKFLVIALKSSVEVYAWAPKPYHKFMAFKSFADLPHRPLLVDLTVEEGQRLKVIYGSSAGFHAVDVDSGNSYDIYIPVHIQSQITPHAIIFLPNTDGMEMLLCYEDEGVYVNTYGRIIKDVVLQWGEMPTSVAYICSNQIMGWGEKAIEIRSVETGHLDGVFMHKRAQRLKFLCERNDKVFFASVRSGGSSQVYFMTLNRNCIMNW
Sequence of Interleukin-1 receptor-associated kinase 4 (Homo sapiens) (Q9NWZ3 whole entry, the tested form may be a part): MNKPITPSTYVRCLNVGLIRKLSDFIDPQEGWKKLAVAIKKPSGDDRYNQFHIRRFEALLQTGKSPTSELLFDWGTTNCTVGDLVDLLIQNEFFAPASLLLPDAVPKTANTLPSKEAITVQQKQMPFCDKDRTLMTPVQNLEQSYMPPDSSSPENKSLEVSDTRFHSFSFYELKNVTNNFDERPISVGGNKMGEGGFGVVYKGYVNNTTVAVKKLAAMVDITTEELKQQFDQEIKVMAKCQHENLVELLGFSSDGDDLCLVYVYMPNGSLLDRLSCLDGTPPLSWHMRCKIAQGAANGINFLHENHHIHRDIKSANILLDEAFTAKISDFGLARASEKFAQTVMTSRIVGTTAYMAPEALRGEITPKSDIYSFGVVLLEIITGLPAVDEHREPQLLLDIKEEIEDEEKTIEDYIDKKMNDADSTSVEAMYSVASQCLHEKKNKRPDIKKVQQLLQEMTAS
Sequence of Serine/threonine-protein kinase/endoribonuclease IRE1 (Homo sapiens) (O75460 19-977 limits assumed): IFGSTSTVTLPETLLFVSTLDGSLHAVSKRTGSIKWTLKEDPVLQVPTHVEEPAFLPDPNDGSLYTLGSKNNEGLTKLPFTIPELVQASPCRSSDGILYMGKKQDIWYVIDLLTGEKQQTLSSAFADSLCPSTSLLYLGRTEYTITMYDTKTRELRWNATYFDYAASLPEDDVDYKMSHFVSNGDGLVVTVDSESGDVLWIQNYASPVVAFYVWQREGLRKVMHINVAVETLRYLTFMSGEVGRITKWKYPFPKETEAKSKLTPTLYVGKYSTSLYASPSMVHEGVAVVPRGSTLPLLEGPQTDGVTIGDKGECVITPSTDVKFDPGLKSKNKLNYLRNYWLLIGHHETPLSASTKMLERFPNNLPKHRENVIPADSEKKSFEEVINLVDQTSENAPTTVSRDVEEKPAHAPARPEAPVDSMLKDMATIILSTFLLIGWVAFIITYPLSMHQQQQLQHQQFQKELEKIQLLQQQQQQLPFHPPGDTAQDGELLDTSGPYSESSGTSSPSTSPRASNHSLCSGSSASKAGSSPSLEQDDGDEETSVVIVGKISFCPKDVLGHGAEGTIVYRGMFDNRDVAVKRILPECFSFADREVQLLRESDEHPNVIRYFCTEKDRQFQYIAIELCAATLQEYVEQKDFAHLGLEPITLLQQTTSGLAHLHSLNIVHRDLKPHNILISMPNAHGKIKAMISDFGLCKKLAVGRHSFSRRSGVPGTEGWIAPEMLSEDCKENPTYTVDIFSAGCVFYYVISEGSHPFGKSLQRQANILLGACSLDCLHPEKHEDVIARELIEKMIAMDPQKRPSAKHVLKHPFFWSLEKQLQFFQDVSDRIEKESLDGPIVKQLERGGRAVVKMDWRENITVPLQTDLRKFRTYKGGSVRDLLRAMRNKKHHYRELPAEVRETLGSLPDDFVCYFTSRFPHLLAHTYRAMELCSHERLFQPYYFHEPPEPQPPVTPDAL
Sequence of Tyrosine-protein kinase JAK2 (Homo sapiens) (O60674 whole entry, the tested form may be a part): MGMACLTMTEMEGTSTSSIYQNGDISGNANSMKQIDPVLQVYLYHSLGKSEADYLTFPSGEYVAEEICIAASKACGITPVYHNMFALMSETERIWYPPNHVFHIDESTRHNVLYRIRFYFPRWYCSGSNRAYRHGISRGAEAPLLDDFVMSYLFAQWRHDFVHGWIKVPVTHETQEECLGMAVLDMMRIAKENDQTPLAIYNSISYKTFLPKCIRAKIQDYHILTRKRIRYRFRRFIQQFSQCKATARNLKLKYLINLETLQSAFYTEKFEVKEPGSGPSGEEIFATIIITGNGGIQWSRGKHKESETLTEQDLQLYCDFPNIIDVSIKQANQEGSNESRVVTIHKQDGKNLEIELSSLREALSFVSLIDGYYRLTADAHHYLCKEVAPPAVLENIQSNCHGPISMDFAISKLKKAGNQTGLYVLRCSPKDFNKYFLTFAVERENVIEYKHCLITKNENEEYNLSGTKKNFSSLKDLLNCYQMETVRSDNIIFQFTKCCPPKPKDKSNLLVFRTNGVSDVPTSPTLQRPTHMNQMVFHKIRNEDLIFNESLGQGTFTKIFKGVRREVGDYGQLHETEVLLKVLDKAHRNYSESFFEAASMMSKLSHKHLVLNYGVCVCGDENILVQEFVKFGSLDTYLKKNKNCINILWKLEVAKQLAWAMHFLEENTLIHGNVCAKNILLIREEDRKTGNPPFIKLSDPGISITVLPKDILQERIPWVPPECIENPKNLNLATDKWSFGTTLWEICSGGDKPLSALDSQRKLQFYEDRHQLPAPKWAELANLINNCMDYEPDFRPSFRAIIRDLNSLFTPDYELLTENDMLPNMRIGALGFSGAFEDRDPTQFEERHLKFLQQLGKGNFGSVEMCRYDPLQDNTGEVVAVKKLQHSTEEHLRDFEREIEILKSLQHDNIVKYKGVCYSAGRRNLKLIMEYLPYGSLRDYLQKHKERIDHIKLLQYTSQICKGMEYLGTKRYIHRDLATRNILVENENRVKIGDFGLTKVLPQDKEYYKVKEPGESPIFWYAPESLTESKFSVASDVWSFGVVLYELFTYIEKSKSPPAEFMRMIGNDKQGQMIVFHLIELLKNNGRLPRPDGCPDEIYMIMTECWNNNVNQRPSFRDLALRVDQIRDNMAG

Compound: CCC(=O)Nc1ccc(C(=O)Nc2ccc(Nc3ncc4c(n3)N(C)c3ccc(C)cc3C(=O)N4C)cc2)cc1
- IC50 [1]: 53 nM
- Activity [2]: 64%
- Activity [3]: 89%
- Activity [4]: 89%
- Activity [5]: 100%
- Activity [6]: 97%
- Activity [7]: 100%
- Activity [8]: 100%
- Activity [9]: 95%
- Activity [10]: 100%
- Activity [11]: 86%
- Activity [12]: 79%
- Activity [13]: 70%
- Activity [14]: 100%
- Activity [15]: 65%
- Activity [16]: 76%
- Activity [17]: 98%
- Activity [18]: 100%
- Activity [19]: 88%
- Activity [20]: 94%
- Activity [21]: 77%
- Activity [22]: 97%

Compound: C=CC(=O)Nc1ccc(C(=O)Nc2ccc(Nc3ncc4c(n3)N(C)c3ccc(C)cc3C(=O)N4C)cc2)cc1
- IC50 [1]: 63 nM
- Activity [2]: 68%
- Activity [3]: 83%
- Activity [4]: 92%
- Activity [5]: 99%
- Activity [6]: 100%
- Activity [7]: 93%
- Activity [8]: 92%
- Activity [9]: 100%
- Activity [10]: 87%
- Activity [11]: 90%
- Activity [12]: 95%
- Activity [13]: 100%
- Activity [14]: 78%
- Activity [15]: 98%
- Activity [16]: 86%
- Activity [17]: 100%
- Activity [18]: 88%
- Activity [19]: 86%
- Activity [20]: 100%
- Activity [21]: 96%
- Activity [22]: 100%
